# Calls of active or inactive are those of the source. The calls are words filed in the database; no cut-off is given here.
# What was measured:
# HT-29 [1] = test: Induction of cell cycle arrest in human HT-29 cells assessed as accumulation of cells at G0/G1 phase at 2 uM incubated for 24 hrs by RNase/PI staining based flow cytometry analysis (reference value: 50.206%); format: functional
# HT-29 [2] = test: Induction of cell cycle arrest in human HT-29 cells assessed as accumulation of cells at subG1 phase at 2 uM incubated for 24 hrs by RNase/PI staining based flow cytometry analysis (reference value: 1.798%); format: functional
# HT-29 [3] = test: Induction of mitochondrial damage in human HT-29 cells assessed as increase in monomer formation at 2 uM incubated for 24 hrs by JC-1 staining based flow cytometry analysis; format: functional, cell-based
# In short: (§1)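 HT-29 cells exposed 24 h to test agent at 1, 2 or 4 μM, then stained with JC-1. Flow cytometry scored the % of cells in JC-1 aggregate versus monomer populations. Treated groups were compared with untreated control by two-way ANOVA with Tukey's post hoc test.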
# HT-29 [4] = test: Induction of apoptosis in human HT29 cells assessed as increase in late apoptotic cells at 2 uM incubated for 24 hrs by annexin V/PI staining based flow cytometry analysis; format: functional, cell-based
# In short: (§2)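 Annexin/PI double staining of HT-29 cells after 24 h exposure at 1, 2 or 4 μM. Flow cytometry gated early apoptotic, late apoptotic and necrotic populations, reported as % of cells. Comparison to untreated control used two-way ANOVA followed by Tukey's post hoc analysis.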
# HT-29 [5] = test: Induction of mitochondrial ROS generation in human HT-29 cells at 2 uM by MitoSOX red dye based flow cytometry analysis; format: functional, cell-based
# In short: (§3)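 Mitochondrial superoxide in HT-29 cells was read with the mitochondria-localizing MitoSOX Red probe after treatment at 1, 2 or 4 μM. Flow cytometry histograms were acquired on 10,000 cells, and results were expressed as mean fluorescence intensity. Versus control, significance was tested by one-way ANOVA with Tukey's post hoc test.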
# HT-29 [6] = test: Downregulation of beta-catenin protein expression in human HT-29 cells at 2 uM by immunostaining based confocal microscopic analysis; format: functional, cell-based
# HT-29 [7] = test: Downregulation of TAB-182 protein expression in human HT-29 cells at 2 uM by immunostaining based confocal microscopic analysis; format: functional, cell-based
# [8] = target: 182 kDa tankyrase-1-binding protein (Homo sapiens) (UniProt Q9C0C2); test: Inhibition of TAB-182 phosphorylation in human HT-29 cells at 2 uM incubated for 72 hrs by Western blot analysis; format: cell-based
# Chain of 182 kDa tankyrase-1-binding protein (Homo sapiens) (Q9C0C2 whole entry): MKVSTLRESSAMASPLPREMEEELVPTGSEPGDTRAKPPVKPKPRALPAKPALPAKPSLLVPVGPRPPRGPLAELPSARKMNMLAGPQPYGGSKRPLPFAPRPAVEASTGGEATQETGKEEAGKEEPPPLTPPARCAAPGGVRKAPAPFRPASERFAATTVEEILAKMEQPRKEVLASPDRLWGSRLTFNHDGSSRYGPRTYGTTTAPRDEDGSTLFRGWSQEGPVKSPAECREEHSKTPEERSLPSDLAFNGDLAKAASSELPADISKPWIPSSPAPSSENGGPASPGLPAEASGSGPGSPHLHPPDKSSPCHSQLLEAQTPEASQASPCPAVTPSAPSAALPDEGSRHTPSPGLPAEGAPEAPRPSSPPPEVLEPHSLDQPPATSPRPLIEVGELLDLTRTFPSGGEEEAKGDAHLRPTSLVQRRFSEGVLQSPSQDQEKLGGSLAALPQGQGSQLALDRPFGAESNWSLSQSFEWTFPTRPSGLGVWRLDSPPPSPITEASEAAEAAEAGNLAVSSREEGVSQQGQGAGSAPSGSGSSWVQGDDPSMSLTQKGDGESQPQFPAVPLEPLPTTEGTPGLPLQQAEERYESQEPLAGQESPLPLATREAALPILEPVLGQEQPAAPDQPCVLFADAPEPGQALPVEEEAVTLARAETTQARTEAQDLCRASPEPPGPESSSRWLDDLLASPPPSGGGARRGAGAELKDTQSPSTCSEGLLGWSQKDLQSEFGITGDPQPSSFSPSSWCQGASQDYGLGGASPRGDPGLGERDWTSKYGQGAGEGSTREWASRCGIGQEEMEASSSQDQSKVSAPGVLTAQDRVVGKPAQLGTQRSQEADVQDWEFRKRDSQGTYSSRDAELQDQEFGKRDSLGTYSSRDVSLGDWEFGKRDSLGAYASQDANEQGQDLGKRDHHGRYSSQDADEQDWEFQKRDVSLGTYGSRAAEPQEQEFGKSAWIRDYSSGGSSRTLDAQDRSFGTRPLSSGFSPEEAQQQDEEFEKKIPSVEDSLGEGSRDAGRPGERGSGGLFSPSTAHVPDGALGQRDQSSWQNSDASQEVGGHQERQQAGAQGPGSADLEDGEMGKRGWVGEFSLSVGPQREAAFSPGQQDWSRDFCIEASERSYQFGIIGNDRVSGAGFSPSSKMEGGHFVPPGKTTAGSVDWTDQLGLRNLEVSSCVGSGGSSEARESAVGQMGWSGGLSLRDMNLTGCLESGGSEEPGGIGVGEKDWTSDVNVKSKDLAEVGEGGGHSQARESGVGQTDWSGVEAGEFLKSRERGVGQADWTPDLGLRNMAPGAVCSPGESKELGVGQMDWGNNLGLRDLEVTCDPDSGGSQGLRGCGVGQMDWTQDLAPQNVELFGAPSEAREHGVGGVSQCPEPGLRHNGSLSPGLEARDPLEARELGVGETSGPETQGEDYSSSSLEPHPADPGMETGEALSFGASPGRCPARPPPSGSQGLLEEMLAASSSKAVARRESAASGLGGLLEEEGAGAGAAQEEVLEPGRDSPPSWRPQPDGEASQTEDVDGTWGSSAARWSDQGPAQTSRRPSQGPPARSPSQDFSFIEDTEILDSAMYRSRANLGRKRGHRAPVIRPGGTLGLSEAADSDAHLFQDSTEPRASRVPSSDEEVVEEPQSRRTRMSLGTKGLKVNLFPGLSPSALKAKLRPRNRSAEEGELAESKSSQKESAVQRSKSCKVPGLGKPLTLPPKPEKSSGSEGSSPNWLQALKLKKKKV
# [9] = target: Glycogen synthase kinase-3 beta (Homo sapiens) (UniProt P49841); test: Inhibition of GSK3beta phosphorylation in human HT-29 cells at 2 uM incubated for 72 hrs by Western blot analysis; format: cell-based
# Chain of Glycogen synthase kinase-3 beta (Homo sapiens) (P49841 whole entry, looked up): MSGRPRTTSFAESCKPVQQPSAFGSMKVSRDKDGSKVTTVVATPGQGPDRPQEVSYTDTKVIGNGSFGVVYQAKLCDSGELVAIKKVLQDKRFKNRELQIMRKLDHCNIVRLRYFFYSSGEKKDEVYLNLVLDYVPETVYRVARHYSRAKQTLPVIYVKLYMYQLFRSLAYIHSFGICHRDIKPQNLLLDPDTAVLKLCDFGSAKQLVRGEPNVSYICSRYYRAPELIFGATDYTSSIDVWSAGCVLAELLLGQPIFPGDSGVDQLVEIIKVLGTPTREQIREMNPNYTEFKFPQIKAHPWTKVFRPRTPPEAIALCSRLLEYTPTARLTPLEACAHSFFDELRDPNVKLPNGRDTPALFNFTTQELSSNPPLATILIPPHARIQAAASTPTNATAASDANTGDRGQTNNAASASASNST
# HT-29 [10] = test: Inhibition of AXIN-2 protein expression in human HT-29 cells at 2 uM incubated for 72 hrs by Western blot analysis; format: functional, cell-based
# HT-29 [11] = test: Inhibition of TAB-182 protein expression in human HT-29 cells at 2 uM incubated for 72 hrs by Western blot analysis; format: functional, cell-based
# HT-29 [12] = test: Inhibition of AKT protein expression in human HT-29 cells at 2 uM incubated for 72 hrs by Western blot analysis; format: functional, cell-based
# HT-29 [13] = test: Induction of cell cycle arrest in human HT-29 cells assessed as accumulation of cells at G0/G1 phase at 1 uM incubated for 24 hrs by RNase/PI staining based flow cytometry analysis (reference value: 50.206%); format: functional
# HT-29 [14] = test: Induction of apoptosis in human HT29 cells assessed as increase in early apoptotic cells at 1 uM incubated for 24 hrs by annexin V/PI staining based flow cytometry analysis; format: functional, cell-based; in short: as §2
# HT-29 [15] = test: Induction of mitochondrial ROS generation in human HT-29 cells at 1 uM by MitoSOX red dye based flow cytometry analysis; format: functional, cell-based; in short: as §3
# HT-29 [16] = test: Downregulation of beta-catenin protein expression in human HT-29 cells at 1 uM by immunostaining based confocal microscopic analysis; format: functional, cell-based
# [17] = target: Phosphatidylinositol 3-kinase regulatory subunit alpha (Homo sapiens) (UniProt P27986); test: Inhibition of PI3K-P85 phosphorylation in human HT-29 cells at 1 uM incubated for 72 hrs by Western blot analysis; format: cell-based
# Chain of Phosphatidylinositol 3-kinase regulatory subunit alpha (Homo sapiens) (P27986 whole entry): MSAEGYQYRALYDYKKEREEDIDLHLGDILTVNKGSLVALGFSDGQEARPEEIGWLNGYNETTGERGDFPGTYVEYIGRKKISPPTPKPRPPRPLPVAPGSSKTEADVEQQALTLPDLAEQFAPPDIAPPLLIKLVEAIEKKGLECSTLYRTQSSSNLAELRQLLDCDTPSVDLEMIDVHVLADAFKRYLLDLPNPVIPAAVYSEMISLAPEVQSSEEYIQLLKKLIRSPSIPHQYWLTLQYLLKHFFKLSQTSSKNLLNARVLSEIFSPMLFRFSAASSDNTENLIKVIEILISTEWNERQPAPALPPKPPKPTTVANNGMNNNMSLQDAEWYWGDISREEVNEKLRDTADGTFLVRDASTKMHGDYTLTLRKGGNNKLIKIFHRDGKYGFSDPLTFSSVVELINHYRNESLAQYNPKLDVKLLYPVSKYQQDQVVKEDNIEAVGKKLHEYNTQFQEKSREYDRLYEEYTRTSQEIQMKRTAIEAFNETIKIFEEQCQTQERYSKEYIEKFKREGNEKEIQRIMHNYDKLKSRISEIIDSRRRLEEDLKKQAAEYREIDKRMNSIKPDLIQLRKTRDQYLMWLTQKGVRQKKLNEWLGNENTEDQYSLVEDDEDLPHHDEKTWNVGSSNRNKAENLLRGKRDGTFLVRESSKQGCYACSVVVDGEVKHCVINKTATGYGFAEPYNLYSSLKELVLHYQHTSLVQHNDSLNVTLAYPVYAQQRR
# HT-29 [18] = test: Inhibition of beta-actin protein expression in human HT-29 cells at 1 uM incubated for 72 hrs by Western blot analysis; format: functional, cell-based
# HT-29 [19] = test: Inhibition of beta-catenin protein expression in human HT-29 cells at 1 uM incubated for 72 hrs by Western blot analysis; format: functional, cell-based
# HT-29 [20] = test: Inhibition of phosphorylated PI3K-p85 protein expression in human HT-29 cells at 1 uM incubated for 72 hrs by Western blot analysis; format: functional, cell-based
# HT-29 [21] = test: Inhibition of PI3K-p85 protein expression in human HT-29 cells at 1 uM incubated for 72 hrs by Western blot analysis; format: functional, cell-based
# HT-29 [22] = test: Induction of cell cycle arrest in human HT-29 cells assessed as accumulation of cells at S phase at 4 uM incubated for 24 hrs by RNase/PI staining based flow cytometry analysis (reference value: 17.934 %); format: functional
# HT-29 [23] = test: Induction of cell cycle arrest in human HT-29 cells assessed as accumulation of cells at subG1 phase at 4 uM incubated for 24 hrs by RNase/PI staining based flow cytometry analysis (reference value: 1.798%); format: functional
# HT-29 [24] = test: Induction of mitochondrial damage in human HT-29 cells assessed as increase in monomer formation at 4 uM incubated for 24 hrs by JC-1 staining based flow cytometry analysis; format: functional, cell-based; in short: as §1
# HT-29 [25] = test: Induction of ROS generation in human HT-29 cells at 4 uM by CM-H2DCFDA fluorescent probe based flow cytometry analysis (reference value: 0.528%); format: functional
# HT-29 [26] = test: Downregulation of TAB-182 protein expression in human HT-29 cells at 4 uM by immunostaining based confocal microscopic analysis; format: functional, cell-based
# HT-29 [27] = test: Inhibition of AXIN-1 protein expression in human HT-29 cells at 4 uM incubated for 72 hrs by Western blot analysis; format: functional, cell-based
# HT-29 [28] = test: Inhibition of beta-actin protein expression in human HT-29 cells at 4 uM incubated for 72 hrs by Western blot analysis; format: functional, cell-based
# HT-29 [29] = test: Inhibition of phosphorylated GSK-3beta protein expression in human HT-29 cells at 4 uM incubated for 72 hrs by Western blot analysis; format: functional, cell-based
# HT-29 [30] = test: Inhibition of AKT protein expression in human HT-29 cells at 4 uM incubated for 72 hrs by Western blot analysis; format: functional, cell-based
smiles,measurement,setting,value
Fc1ccccc1-n1c(SCCc2c[nH]c3ccccc23)nnc1-c1ccncc1,Activity,HT-29 [1],67.66%
same,Activity,HT-29 [2],0.854%
same,Activity,HT-29 [3],Active
same,Activity,HT-29 [4],Active
same,Activity,HT-29 [5],Active
same,Activity,HT-29 [6],Active
same,Activity,HT-29 [7],Active
same,inhibition,[8],Active
same,inhibition,[9],Active
same,inhibition,HT-29 [10],Active
same,inhibition,HT-29 [11],Active
same,inhibition,HT-29 [12],Active
COc1ccc(-n2c(SCCc3c[nH]c4ccccc34)nnc2-c2ccncc2)cc1,Activity,HT-29 [13],59.672%
same,Activity,HT-29 [14],Active
same,Activity,HT-29 [15],Active
same,Activity,HT-29 [16],Active
same,inhibition,[17],Active
same,inhibition,HT-29 [18],Active
same,inhibition,HT-29 [19],Active
same,inhibition,HT-29 [20],Active
same,inhibition,HT-29 [21],Active
COc1cccc(-n2c(SCCc3c[nH]c4ccccc34)nnc2-c2ccncc2)c1,Activity,HT-29 [22],20.837%
same,Activity,HT-29 [23],2.668%
same,Activity,HT-29 [24],Active
same,Activity,HT-29 [25],2.467%
same,Activity,HT-29 [26],Active
same,inhibition,HT-29 [27],Active
same,inhibition,HT-29 [28],Active
same,inhibition,HT-29 [29],Active
same,inhibition,HT-29 [30],Active

# Reference: ChEMBL document CHEMBL5257059, “Pyridine-Based 1,2,4-Triazolo-Tethered Indole Conjugates Potentially Affecting TNKS and PI3K in Colorectal Cancer” (ACS Med Chem Lett, 2023)
